Test results: ChEMBL document CHEMBL3046702, “Herbicidal, plant growth inhibitory, and cytotoxic activities of bismuthines containing aromatic heterocycles” (J Agric Food Chem, 2003)
Calls of active or inactive are those of the source. The rule behind the calls is not given here.

Legend:
Phaseolus vulgaris [1] = assay: Herbicidal activity against Phaseolus vulgaris assessed as inhibition of mitochondrial oxygen uptake; assay type: functional, organism-based; conditions: read-out: I50
Trifolium pratense [2] = assay: Herbicidal activity against Trifolium pratense var. Kenland (red clover) assessed as inhibition of seed respiration during germination after 72 hr by polarographic analysis; assay type: functional, organism-based; conditions: for IC50: read-out: I50
Procedure, shortened: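 Red clover seeds were exposed to the bismuthines during germination, with respiration followed over the imbibition time. Values were taken at 72 h as the concentration giving 50% inhibition of seed respiration, using means of three experiments.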

Trifolium pratense [3] = assay: Herbicidal activity against Trifolium pratense var. Kenland (red clover) assessed as inhibition of seed germination after 48 hr; assay type: functional, organism-based; conditions: read-out: I50
Lolium multiflorum [4] = assay: Herbicidal activity against Lolium multiflorum var. Gulf (Italian ryegrass) assessed as inhibition of seed germination after 48 hr; assay type: functional, organism-based; conditions: read-out: I50
Lactuca sativa [5] = assay: Herbicidal activity against Lactuca sativa var.Roman (lettuce) assessed as inhibition of seed germination after 48 hr; assay type: functional, organism-based; conditions: read-out: I50
Artemia salina [6] = assay: Toxicity in Artemia salina (brine shrimp) larvae assessed as mortality; assay type: organism-based; conditions: in vivo
Procedure, shortened: (§1)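 Brine shrimp lethality test on *Artemia salina* larvae, run across several concentrations up to a top level of 1000 µM. Mortality was scored at each concentration, and LC50 values in µM were derived from the concentration–mortality data.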

Lactuca sativa [7] = assay: Herbicidal activity against Lactuca sativa var.Roman (lettuce) seedlings assessed as root length at 75 uM after 120 hr (reference value: 18 to 19 mm); assay type: functional, organism-based
Lolium multiflorum [8] = assay: Herbicidal activity against Lolium multiflorum var. Gulf (Italian ryegrass) seedlings assessed as shoot length rate at 7.5 uM after 48 hr relative to control; assay type: functional, organism-based
Procedure, shortened: (§2)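 Italian ryegrass seedlings grown with 0, 0.5, 1, 3, 5, 7.5 or 10 µM of each bismuthine. Shoot and root lengths were measured at 48 h and expressed as a percentage of the average untreated control length.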

Lactuca sativa [9] = assay: Herbicidal activity against Lactuca sativa var.Roman (lettuce) seedlings assessed as root length at 25 uM after 120 hr (reference value: 18 to 19 mm); assay type: functional, organism-based
Lolium multiflorum [10] = assay: Herbicidal activity against Lolium multiflorum var. Gulf (Italian ryegrass) seedlings assessed as root length rate at 1 uM after 48 hr relative to control; assay type: functional, organism-based; procedure, shortened: as §2
Lactuca sativa [11] = assay: Herbicidal activity against Lactuca sativa var.Roman (lettuce) seedlings assessed as seed germination rate at 1 uM after 48 hr relative to control; assay type: functional, organism-based
Lolium multiflorum [12] = assay: Herbicidal activity against Lolium multiflorum var. Gulf (Italian ryegrass) seedlings assessed as root length rate at 0.5 uM after 48 hr relative to control; assay type: functional, organism-based; procedure, shortened: as §2
Lactuca sativa [13] = assay: Herbicidal activity against Lactuca sativa var.Roman (lettuce) seedlings assessed as root length at 5 uM after 120 hr (reference value: 18 to 19 mm); assay type: functional, organism-based
Lactuca sativa [14] = assay: Herbicidal activity against Lactuca sativa var.Roman (lettuce) seedlings assessed as inhibition of seed germination at 5 uM after 48 hr; assay type: functional, organism-based
Trifolium pratense [15] = assay: Herbicidal activity against Trifolium pratense var. Kenland (red clover) seedlings assessed as partial inhibition of hypocotyle growth up to 15 uM after 48 hr; assay type: functional, organism-based
Lolium multiflorum [16] = assay: Herbicidal activity against Lolium multiflorum var. Gulf (Italian ryegrass) assessed as inhibition of seed respiration during germination after 72 hr by polarographic analysis; assay type: functional, organism-based
Lolium multiflorum [17] = assay: Herbicidal activity against Lolium multiflorum var. Gulf (Italian ryegrass) seedlings assessed as root length rate at 3 uM after 48 hr relative to control; assay type: functional, organism-based; procedure, shortened: as §2
Lactuca sativa [18] = assay: Herbicidal activity against Lactuca sativa var.Roman (lettuce) seedlings assessed as seed germination rate at 10 uM after 48 hr relative to control; assay type: functional, organism-based
Lolium multiflorum [19] = assay: Herbicidal activity against Lolium multiflorum var. Gulf (Italian ryegrass) seedlings assessed as root length rate at 7.5 uM after 48 hr relative to control; assay type: functional, organism-based; procedure, shortened: as §2
Lactuca sativa [20] = assay: Herbicidal activity against Lactuca sativa var.Roman (lettuce) seedlings assessed as root length at 50 uM after 120 hr (reference value: 18 to 19 mm); assay type: functional, organism-based
Lolium multiflorum [21] = assay: Herbicidal activity against Lolium multiflorum var. Gulf (Italian ryegrass) seedlings assessed as root length rate at 10 uM after 48 hr relative to control; assay type: functional, organism-based; procedure, shortened: as §2
[22] = system: Radical scavenging activity; assay: Antioxidant activity assessed as DPPH free radical scavenging activity at 5 to 100 uM after 30 min by spectrophotometric analysis; assay type: functional
Procedure, shortened: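 DPPH reduction by the compounds was read spectrophotometrically at 517 nm after 30 min. 100% DMSO served as the blank and quercetin as the reference scavenger.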

Lolium multiflorum [23] = assay: Herbicidal activity against Lolium multiflorum var. Gulf (Italian ryegrass) seedlings assessed as shoot length rate at 3 uM after 48 hr relative to control; assay type: functional, organism-based; procedure, shortened: as §2
Lactuca sativa [24] = assay: Herbicidal activity against Lactuca sativa var.Roman (lettuce) seedlings assessed as growth inhibition at 5 uM after 120 hr; assay type: functional, organism-based
Lolium multiflorum [25] = assay: Herbicidal activity against Lolium multiflorum var. Gulf (Italian ryegrass) seedlings assessed as root length rate at 5 uM after 48 hr relative to control; assay type: functional, organism-based; procedure, shortened: as §2
Lolium multiflorum [26] = assay: Herbicidal activity against Lolium multiflorum var. Gulf (Italian ryegrass) seedlings assessed as shoot length rate at 10 uM after 48 hr relative to control; assay type: functional, organism-based; procedure, shortened: as §2
Lactuca sativa [27] = assay: Herbicidal activity against Lactuca sativa var.Roman (lettuce) seedlings assessed as seed germination rate at 5 uM after 48 hr relative to control; assay type: functional, organism-based
Lactuca sativa [28] = assay: Herbicidal activity against Lactuca sativa var.Roman (lettuce) seedlings assessed as shoot length at 10 uM after 120 hr (reference value: 27 to 31 mm); assay type: functional, organism-based
Lolium multiflorum [29] = assay: Herbicidal activity against Lolium multiflorum var. Gulf (Italian ryegrass) seedlings assessed as shoot length rate at 0.5 uM after 48 hr relative to control; assay type: functional, organism-based; procedure, shortened: as §2
[30] = system: Radical scavenging activity; assay: Antioxidant activity assessed as DPPH free radical scavenging activity at 5 to 100 uM after 30 min by TLC autographic assay; assay type: functional
Lactuca sativa [31] = assay: Herbicidal activity against Lactuca sativa var.Roman (lettuce) seedlings assessed as seed germination rate at 7.5 uM after 48 hr relative to control; assay type: functional, organism-based
Lactuca sativa [32] = assay: Herbicidal activity against Lactuca sativa var.Roman (lettuce) seedlings assessed as shoot length at 75 uM after 120 hr (reference value: 27 to 31 mm); assay type: functional, organism-based
Lolium multiflorum [33] = assay: Herbicidal activity against Lolium multiflorum var. Gulf (Italian ryegrass) seedlings assessed as shoot length rate at 5 uM after 48 hr relative to control; assay type: functional, organism-based; procedure, shortened: as §2
Lactuca sativa [34] = assay: Herbicidal activity against Lactuca sativa var.Roman (lettuce) seedlings assessed as shoot length at 5 uM after 120 hr (reference value: 27 to 31 mm); assay type: functional, organism-based
Lactuca sativa [35] = assay: Herbicidal activity against Lactuca sativa var.Roman (lettuce) seedlings assessed as partial inhibition of hypocotyle growth up to 10 uM after 48 hr; assay type: functional, organism-based
Lactuca sativa [36] = assay: Herbicidal activity against Lactuca sativa var.Roman (lettuce) seedlings assessed as root length at 10 uM after 120 hr (reference value: 18 to 19 mm); assay type: functional, organism-based
Lactuca sativa [37] = assay: Herbicidal activity against Lactuca sativa var.Roman (lettuce) seedlings assessed as seed germination rate at 0.5 uM after 48 hr relative to control; assay type: functional, organism-based
Physalis ixocarpa = assay: Herbicidal activity against Physalis ixocarpa assessed as inhibition of seed respiration during germination after 72 hr by polarographic analysis; assay type: functional, organism-based
Lolium multiflorum [38] = assay: Herbicidal activity against Lolium multiflorum var. Gulf (Italian ryegrass) seedlings assessed as shoot length rate at 1 uM after 48 hr relative to control; assay type: functional, organism-based; procedure, shortened: as §2
Lactuca sativa [39] = assay: Herbicidal activity against Lactuca sativa var.Roman (lettuce) seedlings assessed as seed germination rate at 3 uM after 48 hr relative to control; assay type: functional, organism-based
Artemia salina [40] = assay: Toxicity in Artemia salina (brine shrimp) larvae assessed as mortality at 20 uM; assay type: organism-based; conditions: in vivo; procedure, shortened: as §1
Phaseolus vulgaris [41] = assay: Herbicidal activity against Phaseolus vulgaris assessed as inhibition of seed respiration during germination; assay type: functional, organism-based; conditions: read-out: I50
Artemia salina [42] = assay: Toxicity in Artemia salina (brine shrimp) larvae assessed as mortality at 200 uM; assay type: organism-based; conditions: in vivo; procedure, shortened: as §1
Artemia salina [43] = assay: Toxicity in Artemia salina (brine shrimp) larvae assessed as mortality at 100 uM; assay type: organism-based; conditions: in vivo; procedure, shortened: as §1
Artemia salina [44] = assay: Toxicity in Artemia salina (brine shrimp) larvae assessed as mortality at 500 to 1000 uM; assay type: organism-based; conditions: in vivo; procedure, shortened: as §1

TRIS(2-THIENYL)BISMUTH
IC50 (Phaseolus vulgaris [1]): 35 µM | IC50 (Trifolium pratense [2]): 13.5 µM | IC50 (Trifolium pratense [3]): 12.4 µM | IC50 (Lolium multiflorum [4]): 36 µM | IC50 (Lactuca sativa [5]): 49.7 µM | LC50 (Artemia salina [6]): > 1000 µM

TRIS(1-METHYL-2-PYRROLYL)BISMUTH
Activity (Lactuca sativa [7]): 0 mm | Activity (Lolium multiflorum [8]): 64% | Activity (Lactuca sativa [9]): 0 mm | Activity (Lolium multiflorum [10]): 78% | Activity (Lactuca sativa [11]): 85% | Activity (Lolium multiflorum [12]): 112% | Activity (Lactuca sativa [13]): 30 mm | inhibition (Lactuca sativa [14]): Active | growth inhibition (GI) (Trifolium pratense [15]): Active | inhibition (Lolium multiflorum [16]): inactive | inhibition (Trifolium pratense [2]): Dose-dependent effect | Activity (Lolium multiflorum [17]): 76% | Activity (Lactuca sativa [18]): 60% | Activity (Lolium multiflorum [19]): 60% | Activity (Lactuca sativa [20]): 0 mm | Activity (Lolium multiflorum [21]): 34% | Activity [22]: Active | Activity (Lolium multiflorum [23]): 82% | inhibition (Lactuca sativa [24]): 30% | Activity (Lolium multiflorum [25]): 46% | Activity (Lolium multiflorum [26]): 28% | Activity (Lactuca sativa [27]): 76% | Activity (Lactuca sativa [28]): 9 mm | Activity (Lolium multiflorum [29]): 93% | Activity [30]: inactive | Activity (Lactuca sativa [31]): 65% | Activity (Lactuca sativa [32]): 0 mm | Activity (Lolium multiflorum [33]): 66% | Activity (Lactuca sativa [34]): 29 mm | growth inhibition (GI) (Lactuca sativa [35]): Active | Activity (Lactuca sativa [36]): 11 mm | Activity (Lactuca sativa [37]): 85% | inhibition (Physalis ixocarpa): Active | Activity (Lolium multiflorum [38]): 84% | Activity (Lactuca sativa [39]): 80%

TRIS(2-FURYL)BISMUTH
mortality (Artemia salina [40]): 12.28% | IC50 (Phaseolus vulgaris [41]): 1.1 µM | IC50 (Phaseolus vulgaris [1]): 10 µM | mortality (Artemia salina [42]): 68.96% | IC50 (Trifolium pratense [2]): 6.3 µM | IC50 (Trifolium pratense [3]): 4.6 µM | mortality (Artemia salina [43]): 50.9% | IC50 (Lolium multiflorum [4]): 20 µM | IC50 (Lactuca sativa [5]): 16.1 µM | mortality (Artemia salina [44]): 100% | LC50 (Artemia salina [6]): 99 µM
